Bioassay records as filed in PubChem.
Hits are enriched below; roughly 3% of the tested compounds scored in any of these assays.
Apaf-1 inh = human Apaf-1 inhibition | reconstituted apoptosome caspase-3 activity, DEVD-Rh110 fluorescence | 330,000 tested, 0.71% active | inhibition, % at 20 µM | O14727; active = inhibition of at least 40% at 20 µM;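 also: plate controls were DMSO wells for no effect and DEVD-CHO caspase inhibitor wells for full effect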
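Assay system – apoptosome proteins · Medium – Hepes buffer, pH 7.5 · Also added – cytochrome c with DEVD-Rh110 · Timing – 30 min compound preincubation, 50 min activation, room temperature · Detection – Rh110 fluorescence, excitation 480 nm, emission 540 nm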
SENP8 block-1 = inhibitors of human SENP8 protease; Q96LD8; purified SENP8, Z-RLRGG-aminoluciferin cleavage, luminescence; inhibition, % at 10 µM; 330,000 tested, 1.2% active; in the data active = inhibition above about 50%
Target sequence (Q96LD8 whole entry, looked up): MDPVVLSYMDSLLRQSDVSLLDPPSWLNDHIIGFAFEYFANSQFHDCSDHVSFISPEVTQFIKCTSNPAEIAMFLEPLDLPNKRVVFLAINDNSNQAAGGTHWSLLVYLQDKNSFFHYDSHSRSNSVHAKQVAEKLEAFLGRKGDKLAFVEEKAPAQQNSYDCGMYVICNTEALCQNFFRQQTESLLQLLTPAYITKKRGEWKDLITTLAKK
UBC13 polyUb = blocks human UBC13 polyubiquitin chain formation. 330,000 tested, 0.47% active. TR-FRET. AID 485273. P61088. inhibition, % at 20 µM; in the data active = inhibition above about 45%, passing the limit was not always enough; inconclusive = no clear call, values can overlap the other calls
Target sequence (P61088 whole entry, looked up): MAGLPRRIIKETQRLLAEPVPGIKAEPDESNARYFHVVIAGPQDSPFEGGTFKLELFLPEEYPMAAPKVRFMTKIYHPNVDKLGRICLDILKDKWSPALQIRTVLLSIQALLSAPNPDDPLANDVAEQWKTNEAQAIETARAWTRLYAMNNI
SENP8 block-2 = SENP8 (human) protease inhibition | Q96LD8 | inhibition, % at 20 µM | recombinant SENP8, Nedd8 substrate fluorescence | 360,000 tested, 0.64% active; in the data active = inhibition mostly above about 40%, no sharp cut-off; inactive = mostly below about 27%
SENP6 block = SENP6 protease inhibition | Q9GZR1 | Recombinant SENP6 catalytic domain, aminoluciferin luminescence | inhibition, % at 10 µM | 330,000 tested, 1.8% active | AID 2599;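 active = inhibition above about 50% at the single tested dose, limit read from the data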;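 also: plate controls were DMSO wells with enzyme for no effect and DMSO wells lacking enzyme for full effect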
SENP7 inh = blocks the human protease SENP7. recombinant SENP7, Z-RLRGG-aminoluciferin luminescence, 40 min. 330,000 tested, 1.5% active. inhibition, % at 5 µM;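 active = inhibition above about 50% at the single test dose, limit read from the data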;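 also: plate controls were DMSO with enzyme for no effect and no enzyme buffer wells for full effect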
Target sequence (Q9BQF6 706-1050 limits assumed): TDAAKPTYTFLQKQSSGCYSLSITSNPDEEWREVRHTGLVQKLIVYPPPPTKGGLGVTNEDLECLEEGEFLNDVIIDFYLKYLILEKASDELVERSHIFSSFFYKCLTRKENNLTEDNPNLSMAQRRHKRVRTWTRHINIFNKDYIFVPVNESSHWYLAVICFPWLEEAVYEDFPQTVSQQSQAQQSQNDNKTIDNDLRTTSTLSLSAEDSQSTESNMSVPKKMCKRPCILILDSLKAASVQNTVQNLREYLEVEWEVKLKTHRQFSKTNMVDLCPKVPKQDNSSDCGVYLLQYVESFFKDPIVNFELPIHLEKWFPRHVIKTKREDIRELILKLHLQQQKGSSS
SENP8 confirm = confirmation of human SENP8 protease inhibitors; shares compounds with SENP7 inh; inhibition, % at 12.5 µM; 6,200 tested, 40% active; AID 488912; Recombinant SENP8, Z-RLRGG-aminoluciferin luminescence, 60 min;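 active = mean inhibition across replicates above about 50%, limit read from the data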
SENP6 confirm = human SENP6 inhibition, confirmed. shares compounds with SENP7 inh. recombinant SENP6, Z-RLRGG-aminoluciferin luminescence. inhibition, % at 12.5 µM. 6,200 tested, 58% active. AID 488915
SENP7 conf = human SENP7 inhibition, confirmed; inhibition, % at 12.5 µM; 6,200 tested, 69% active; recombinant SENP7, Z-RLRGG-aminoluciferin luminescence, 40 min; AID 488917; shares compounds with SENP7 inh
Casp3 SENP sel = inhibits human caspase-3 in SENP selectivity test; purified caspase-3, Z-DEVD-aminoluciferin luminescence, 60 min; 6,200 tested, 60% active; inhibition, % at 12.5 µM; shares compounds with SENP7 inh;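 active = mean inhibition above about 50%, limit read from the data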;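 also: plate controls were enzyme with DMSO for no effect and wells without caspase-3 for full effect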
Luc interf = interferes with luciferase luminescence in SENP counter-screen | shares compounds with SENP7 inh | Pre-incubated SENP8/Z-RLRGG-aminoluciferin, luciferase luminescence interference | inhibition, % at 12.5 µM | 6,200 tested, 39% active;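 active = mean inhibition above about 50% when retested at one dose, limit read from the data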;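 also: plate controls were DMSO wells with completed reaction for no effect and substrate without enzyme for full effect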
* marks the source's active call; other numbers are inactive results; ? = inconclusive; . = no result given.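 The calls were made as follows, unless noted: active = mean inhibition above about 50% in the one-dose retest (limit read from the data); inactive = the rest.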

SMILES	Apaf-1 inh	SENP8 block-1	UBC13 polyUb	SENP8 block-2	SENP6 block	SENP7 inh	SENP8 confirm	SENP6 confirm	SENP7 conf	Casp3 SENP sel	Luc interf
O=C1/C(=C/c2ccccn2)COc2ccccc21	6.3	-7.0	-0.5	-5.5	-30.3	-8.8	.	.	.	.	.
COc1ccc(/C=N/Nc2nncc3ccccc23)c(OC)c1	4.9	64.5*	-16.4	17.2	76.6*	77.9*	14.9	72.9*	42.6	34.3	4.5
Fc1ccccc1CNc1ncnc2sccc12	7.9	-6.0	-0.9	-3.9	87.1*	-0.3	-5.7	-5.4	-11.5	0.3	3.6
C#CCOCCOCCOCCNc1nc(N2CCOCC2)nc(N2CCN(C(=O)[C@H](Cc3cc4ccccc4[nH]3)n3cc([C@@H](N)Cc4ccc(O)cc4)nn3)CC2)n1	12.6	7.8	8.6	14.9	-3.6	-15.9	.	.	.	.	.
Nc1c(-c2ccc(Cl)cc2)nnn1-c1ccccc1	-4.8	18.9	7.6	19.9	51.1*	47.4	35.0	30.5	64.8*	50.4*	2.1
O=C(O)c1ccccc1CSc1nc2ccccc2[nH]1	1.5	46.8	0.7	-0.1	70.4*	47.4	72.0*	70.5*	87.1*	87.7*	75.5*
O=c1c2ccccc2nc2n1CCO2	-1.4	-1.1	0.2	18.6	3.8	-6.6	.	.	.	.	.
Cc1cccc(C)c1OCc1cc(C(=O)N2CCN(c3ccc(F)cc3)CC2)no1	14.1	33.2	-1.7	3.5	55.2*	30.8	49.1	46.6	81.4*	63.8*	59.1*
Cc1ccc(COn2c(-c3ccc(Cl)cc3)nc3ccc([N+](=O)[O-])cc32)cc1	-10.1	42.2	-9.8	21.6	67.2*	56.0*	11.4	16.6	49.1	22.4	23.9
COCCCNC(=O)CN(c1cc(Cl)ccc1OC)S(=O)(=O)c1ccc(C)c([N+](=O)[O-])c1	15.4	-10.0	2.7	16.7	72.7*	-6.1	5.9	3.4	-10.1	-5.1	-2.5
Cc1ccc(-c2cc(-c3ccccc3Cl)[nH]n2)c(O)c1	17.2	28.0	13.7	14.4	45.4	45.8	.	.	.	.	.
CCC(C)NC(=O)CSc1nc2ccccc2c(=O)n1-c1c(C)n(C)n(-c2ccccc2)c1=O (centres undefined)	-10.5	3.6	11.7	4.7	12.6	-1.1	.	.	.	.	.
Cc1ccc2oc(-c3ccco3)nc2c1	4.6	43.9	13.9	-186.5	66.4*	54.7*	-13.5	11.5	75.6*	21.5	0.0
N#Cc1ccsc1NC(=O)CSc1nnnn1-c1ccc(O)cc1	-18.8	34.7	15.3	9.9	51.8*	18.1	33.3	25.3	61.1*	33.9	32.8
Cc1cc(NCc2ccccn2)nc2ccccc12	-6.5	4.6	2.4	-115.0	1.3	2.2	.	.	.	.	.
O=c1oc(-c2ccco2)nc2ccccc12	8.3	-11.3	-8.8	-16.5	-29.0	-10.7	.	.	.	.	.
NC(=O)c1ccccc1NC(=O)CSc1nc2c(c(=O)[nH]1)CCCC2	-0.7	1.6	5.6	-12.7	20.6	1.2	.	.	.	.	.
CN(C)CCCN(C(=O)COc1ccc(Cl)cc1)c1nc2ccc(F)cc2s1	-0.6	2.5	14.5	25.7	54.7*	9.4	6.3	-2.5	-0.7	-0.9	-5.8
CC(C(=O)Nc1ccccc1C(F)(F)F)N1CCN(C)CC1 (centres undefined)	-5.2	15.2	-1.7	4.3	10.5	-7.3	.	.	.	.	.
Cc1ccc2oc(-c3cccc(N)c3)nc2c1	8.8	93.9*	15.3	-466.4	96.9*	98.1*	-7.5	96.6*	102.5*	94.2*	58.5*
Clc1ccsc1-c1ccc2ccccc2n1	8.5	67.3*	-3.9	-176.0	87.5*	81.3*	11.6	77.6*	94.2*	51.1*	29.4
O=C(Cn1cnc([N+](=O)[O-])n1)N/N=C/c1cc(Cl)ccc1O	0.4	3.7	-9.1	5.8	17.6	1.1	.	.	.	.	.
COc1ccc(S(=O)(=O)N2CCOC2CNC(=O)C(=O)NCCN2CCOCC2)cc1OC (centres undefined)	-9.3	-12.1	9.1	10.9	-4.8	-3.5	.	.	.	.	.
COc1cc(C2Nc3ccccc3NC3=C2C(=O)CC(C)(C)C3)cc(OC)c1OC(C)=O (centres undefined)	-1.6	0.7	2.6	11.9	15.2	6.3	.	.	.	.	.
Oc1ccccc1-c1cc(-c2ccccc2)n[nH]1	6.1	92.8*	24.9	17.5	94.8*	93.5*	95.3*	95.5*	100.8*	74.3*	89.4*
SMILES	Apaf-1 inh	SENP8 block-1	UBC13 polyUb	SENP8 block-2	SENP6 block	SENP7 inh	SENP8 confirm	SENP6 confirm	SENP7 conf	Casp3 SENP sel	Luc interf
CN(Cc1ccccc1)C(=O)COC(=O)c1ccccc1SCC(=O)N1CCCC1	2.4	-3.2	-0.9	-14.2	-2.3	-10.5	.	.	.	.	.
Cc1ccc(-c2cnn(-c3ccccc3)c2N)cc1	10.0	88.6*	-2.2	12.1	90.8*	95.3*	93.0*	93.6*	100.6*	94.7*	62.4*
CCOc1ccc2nc(NC(=O)c3cnccn3)sc2c1	-0.7	19.9	-8.4	27.2	23.7	73.9*	16.1	14.4	23.9	51.9*	14.4
O=C(Nc1ccc(NC(=O)c2ccc3c(c2)OCCO3)cc1)c1ccccc1	-10.7	5.2	3.2	7.6	-30.5	-8.8	.	.	.	.	.
O=c1cc(/C=C/c2ccccc2)oc2ccccc12	14.5	55.3*	-15.9	-114.3	62.3*	48.6	-3.1	77.8*	93.2*	64.3*	72.9*
Cc1ccc2nc(N3C(=O)C(O)=C(C(=O)c4ccco4)C3c3cccs3)sc2c1 (centres undefined)	16.5	52.6*	-13.2	-61.6	74.2*	45.9	6.8	10.0	29.0	37.5	15.3
CC(OC(=O)c1ccc([N+](=O)[O-])s1)C(=O)NC1CCCCC1C (centres undefined)	28.2	54.9*	-20.9	29.6	46.0	11.4	-0.9	19.4	-3.6	-3.7	-13.8
Cc1nn(CC(=O)NC2CC2)c(C)c1S(=O)(=O)N(C)C	.	.	.	8.5	.	.	.	.	.	.	.
Cc1ccc(-n2ncc3ccccc3c2=O)cc1Cl	5.1	37.0	6.7	-18.3	45.3	40.6	.	.	.	.	.
CC(=O)N1CCOc2ccc(S(=O)(=O)N3CCC(C(=O)Nc4ccc(F)cc4)CC3)cc21	7.6	-11.3	-8.3	5.7	5.3	1.0	.	.	.	.	.
Cc1cc(-c2nc(-c3ccncc3)no2)ccc1[N+](=O)[O-]	5.3	54.5*	3.7	12.9	59.5*	60.7*	8.7	8.6	16.2	11.7	11.3
Cc1nc(N)sc1C(=O)N/N=C/c1ccc([N+](=O)[O-])cc1	-10.5	-11.7	36.0	25.0	-0.1	5.2	.	.	.	.	.
